Data from ChEMBL document CHEMBL1127071, “Structure-activity relationships of C-terminal endothelin hexapeptide antagonists” (J Med Chem, 1993).
pEC50, pIC50: −log10 of the molar value. Where a SMILES comes first, the peptide text is derived from it. [ ]: non-standard residue; d: D form. dDip = N[C@@H](C(=O)O)C(c1ccccc1)c1ccccc1; Orn = NCCC[C@H](N)C(=O)O

Columns and labels:
Endothelin receptor = target: T1, Endothelin receptor (Rattus norvegicus, UniProt P26684+P21451); assay: Binding affinity against Endothelin receptor from rat heart ventricle; type: protein assay
T1 sequence (P26684 whole entry): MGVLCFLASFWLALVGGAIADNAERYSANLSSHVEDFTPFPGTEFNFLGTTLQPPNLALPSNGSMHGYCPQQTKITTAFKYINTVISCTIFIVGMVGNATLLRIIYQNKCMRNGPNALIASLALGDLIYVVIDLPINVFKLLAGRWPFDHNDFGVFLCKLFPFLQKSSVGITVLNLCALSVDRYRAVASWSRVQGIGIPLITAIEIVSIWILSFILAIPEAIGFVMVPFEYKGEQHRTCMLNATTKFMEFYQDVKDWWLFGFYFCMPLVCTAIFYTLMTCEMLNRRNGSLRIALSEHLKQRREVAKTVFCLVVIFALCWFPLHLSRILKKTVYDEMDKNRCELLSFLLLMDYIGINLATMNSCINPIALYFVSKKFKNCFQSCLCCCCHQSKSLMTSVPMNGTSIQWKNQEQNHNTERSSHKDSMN
T1 sequence (P21451 whole entry): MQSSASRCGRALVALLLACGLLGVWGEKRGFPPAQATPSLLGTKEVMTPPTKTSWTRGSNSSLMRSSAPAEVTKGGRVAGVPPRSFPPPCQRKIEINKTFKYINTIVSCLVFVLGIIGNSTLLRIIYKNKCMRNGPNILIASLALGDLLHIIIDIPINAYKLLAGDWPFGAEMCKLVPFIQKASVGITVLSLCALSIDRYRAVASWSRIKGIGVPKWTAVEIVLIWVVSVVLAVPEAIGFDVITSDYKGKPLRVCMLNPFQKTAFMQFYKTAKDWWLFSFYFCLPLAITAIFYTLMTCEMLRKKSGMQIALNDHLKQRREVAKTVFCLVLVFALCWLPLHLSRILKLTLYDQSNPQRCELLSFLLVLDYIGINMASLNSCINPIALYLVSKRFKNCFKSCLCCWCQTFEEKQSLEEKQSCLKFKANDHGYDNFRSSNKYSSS

Rattus norvegicus = species on record: Rattus norvegicus; assay: Inhibition of ET-1 stimulated inositol phosphate accumulation in rat fibroblast; type: functional, organism-based
Method in brief: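 Rat skin fibroblasts prelabelled with [3H]inositol; ET-1-stimulated accumulation of total [3H]inositol phosphates in presence of Li+, measured by anion-exchange chromatography.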

[1] = target: T2, Endothelin receptor type B (Rattus norvegicus, UniProt P21451); assay: Effective concentration against Endothelin B receptor from rat cerebellum; type: tissue-based
T2 sequence (P21451 whole entry): T1 sequence (P21451 whole entry)
Method in brief: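 Competition binding of 30 pM [125I]-ET-1 (2,000 Ci/mmol) to 5 µg membranes: rabbit renal artery vascular smooth muscle (ETA) or adult rat cerebellum (ETB). Buffer is 20 mM Tris, 2 mM EDTA, 100 µM PMSF and 100 µM bacitracin, pH 7.4, 37 °C, 2 h. Reaction stopped by GF/B filtration. Nonspecific binding measured with 100 nM ET-1. Triplicate points; IC50 from a one-site nonlinear fit.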

Oryctolagus cuniculus = species on record: Oryctolagus cuniculus; assay: Effective concentration against ET-1 stimulated arachidonic acid release in rabbit renal artery vascular smooth muscle cells; type: functional
Method in brief: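 Confluent rabbit renal artery smooth muscle cells loaded 18 h at 37 °C with 0.25 µCi/mL [3H]arachidonic acid in DME/F12 with 0.5% FCS. Cells washed in Hank's/10 mM HEPES/fatty acid-free BSA buffer with three 5-min incubations. Then exposed 30 min to test compound (1 nM to 1 µM) plus 0.3 nM ET-1. Released [3H] counted by liquid scintillation; IC50 determined.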

Compound	pEC50 [1]	pEC50 (Oryctolagus cuniculus)	IC50 (Endothelin receptor) [µM]	pIC50 (Rattus norvegicus)
CC[C@H](C)[C@H](NC(=O)[C@@H](NC(=O)[C@@H](CC(=O)O)NC(=O)[C@H](CC(C)C)NC(=O)[C@H](Cc1c[nH]cn1)NC(C)=O)[C@@H](C)CC)C(=O)N[C@@H](Cc1c[nH]c2ccccc12)C(=O)O	–	–	37	< 4.30
CC[C@H](C)[C@H](NC(=O)[C@H](CC(=O)O)NC(=O)[C@H](CCCN)NC(=O)[C@H](NC(C)=O)C(c1ccccc1)c1ccccc1)C(=O)N[C@H](C(=O)N[C@@H](Cc1c[nH]c2ccccc12)C(=O)O)[C@@H](C)CC (Ac-[dDip][Orn]DIIW-OH)	6.82	7.52	–	–
CC[C@H](C)[C@H](NC(=O)[C@H](CC(=O)O)NC(=O)[C@H](CC(C)C)NC(=O)[C@H](N)C(c1ccccc1)c1ccccc1)C(=O)N[C@H](C(=O)N[C@@H](Cc1c[nH]c2ccccc12)C(=O)O)[C@@H](C)CC (H-[dDip]LDIIW-OH)	5.72	–	–	–
CC[C@@H](C)[C@@H](NC(=O)[C@@H](NC(=O)[C@H](CC(=O)O)NC(=O)[C@H](CC(C)C)NC(=O)[C@H](Cc1c[nH]cn1)NC(C)=O)[C@@H](C)CC)C(=O)N[C@@H](Cc1c[nH]c2ccccc12)C(=O)O	–	–	16.9	< 4.00
CC[C@H](C)[C@H](NC(=O)[C@H](CC(=O)O)NC(=O)[C@H](CC(C)C)NC(=O)[C@H](Cc1c[nH]cn1)NC(C)=O)C(=O)N[C@H](C(=O)N[C@@H](Cc1c[nH]c2ccccc12)C(=O)O)[C@@H](C)CC	–	–	58	4.30
CC[C@H](C)[C@H](NC(=O)[C@@H](NC(=O)[C@H](CC(=O)O)NC(=O)[C@H](CC(C)C)NC(=O)[C@H](NC(C)=O)C(c1ccccc1)c1ccccc1)C(C)C)C(=O)N[C@@H](Cc1c[nH]c2ccccc12)C(=O)O (Ac-[dDip]LDVIW-OH)	7.30	7.54	–	–
CC[C@H](C)[C@H](NC(=O)[C@H](Cc1ccccc1)NC(=O)[C@H](CC(C)C)NC(=O)[C@H](NC(C)=O)C(c1ccccc1)c1ccccc1)C(=O)N[C@H](C(=O)N[C@@H](Cc1c[nH]c2ccccc12)C(=O)O)[C@@H](C)CC (Ac-[dDip]LFIIW-OH)	7.22	5.89	–	–

Further lines, with some results ahead:

pEC50 [1]	pEC50 (Oryctolagus cuniculus)	Compound	IC50 (Endothelin receptor) [µM]	pIC50 (Rattus norvegicus)
5.22	5.59	CC[C@H](C)[C@H](NC(=O)[C@H](CC(=O)O)NC(=O)[C@H](CC(C)C)NC(=O)[C@H](NC(C)=O)C(c1ccccc1)c1ccccc1)C(=O)N[C@H](C(=O)N[C@@H](Cc1c[nH]c2ccccc12)C(=O)O)C(C)C (Ac-[dDip]LDIVW-OH)	–	–
7.28	6.89	CC[C@H](C)[C@H](NC(=O)[C@H](CC(=O)O)NC(=O)[C@H](CCC(=O)O)NC(=O)[C@H](NC(C)=O)C(c1ccccc1)c1ccccc1)C(=O)N[C@H](C(=O)N[C@@H](Cc1c[nH]c2ccccc12)C(=O)O)[C@@H](C)CC (Ac-[dDip]EDIIW-OH)	–	–
5.21	5.37	CC[C@H](C)[C@H](NC(=O)[C@H](CC(=O)O)NC(=O)[C@H](CC(C)C)NC(=O)[C@H](NC(C)=O)C(c1ccccc1)c1ccccc1)C(=O)N[C@H](C(=O)N[C@@H](Cc1ccc(O)cc1)C(=O)O)[C@@H](C)CC (Ac-[dDip]LDIIY-OH)	–	–
